# Hits are enriched below; roughly 4.1% of the tested compounds scored in any of these assays.
# Autophagy HCS: alters autophagy in cells; MEF GFP-LC3 puncta imaging; test concentration mostly 10 µM; calls only at 10 µM (by protocol); 0.98% of 190,000 active;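 active = percentage of spot-positive cells more than 3 SD above its plate mean, without a fluorescence outlier flag or 80% toxicity; inconclusive = no clear call, values can overlap the other calls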;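 also: spot-positive cell cutoff set from DMSO-treated cells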
# ROMK primary: modulators of human ROMK potassium channel | P48048 | Tet-inducible ROMK, thallium flux fluorescence; actives lie on both sides | B-score at 10 µM | 2% of 130,000 active;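 active = signal ratio slope over the read window, or its plate-corrected B-score, at least 3 SD from the plate mean, either direction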;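 also: B-score of the F/F0 ratio slope over 7 to 12 s after thallium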
# Target sequence (P48048 whole entry, looked up): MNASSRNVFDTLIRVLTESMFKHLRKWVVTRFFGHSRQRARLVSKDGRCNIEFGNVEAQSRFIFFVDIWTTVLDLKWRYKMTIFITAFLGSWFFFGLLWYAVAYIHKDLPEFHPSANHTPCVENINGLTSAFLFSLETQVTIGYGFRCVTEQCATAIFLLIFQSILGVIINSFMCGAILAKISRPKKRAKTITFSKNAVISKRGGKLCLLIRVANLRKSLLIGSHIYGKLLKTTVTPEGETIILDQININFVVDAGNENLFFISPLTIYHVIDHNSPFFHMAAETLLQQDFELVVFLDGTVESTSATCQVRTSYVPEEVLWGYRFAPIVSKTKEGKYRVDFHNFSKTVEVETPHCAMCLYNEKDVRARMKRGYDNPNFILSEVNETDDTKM
# KCC2 mod: modulators of human KCC2 chloride dependent transport | Q9H2X9 | KCC2 cells, thallium flux FluoZin-2 fluorescence | B-score of Tl+ flux slope (higher = more flux/activation; lower = inhibition) at 10 µM | 2.2% of 190,000 active | AID 1456;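 active = thallium flux slope and its plate-corrected score both differing from the plate sample mean at a set confidence after two filtering rounds, in either direction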;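 also: slope of fluorescence scaled to starting intensity during 10 to 20 s after thallium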
# Dynein cargo inh: blocks dynein driven cargo transport along microtubules; 0.47% of 220,000 active; 3617.4 mouse cells, GR-EGFP nuclear translocation imaging; test concentration mostly 20 µM; stimulated with dexamethasone, 1 µM; stronger effect = lower value; z-score, hits read low;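 active = plate z-score of nuclear minus cytoplasmic receptor signal below a set negative limit, without overly bright fluorescence or cell loss, cut at about -3.5 in these data, passing the limit was not always enough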;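 also: z-score of nuclear minus cytoplasmic ring GR-EGFP intensity difference per well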
#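 Schedule: 48 h induction, then 1 h compound, then 30 min agonist, 37 °C. Buffer or medium: tetracycline-free induction medium containing charcoal-stripped FBS. Reagent: 1.0 µM final dexamethasone stimulus. Evaluation: nuclear versus cytoplasmic GR-EGFP signal, averaged per well. Signal: high-content fluorescence imaging after fixation.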
# Redox H2O2 prof: compounds producing H2O2 with reducing agent – biochemical, NIH compound library profiling, artefact control for MLSCN library redox annotation, primary screen. activation, % at 10 µM. AID 878. 0.03% of 200,000 active. DTT-dependent redox cycling H2O2, phenol red/HRP absorbance; 100% = 100 µM peroxide control, 0% = buffer;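 active = activation of at least 50% relative to the plate's high and low controls in the primary single-dose screen; inactive = activation below 50%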;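 also: compound incubated with DTT at 0.8 mM final as the reducing agent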
# ROMK hit retest: confirmation of human ROMK potassium channel modulators; 54% of 3,000 active; shares compounds with ROMK primary; normalized thallium flux (F/F0 slope) at 10 µM; ROMK thallium flux, fluorescence ratio; stronger effect = lower value;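 active = Flux at 10 µM at least 3 SD below or above vehicle control mean in one or both replicates; inconclusive = no clear call, values can overlap the other calls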
# * marks the source's active call; other numbers are inactive results; i = inactive; ? = inconclusive; nt = no result given.
SMILES,Autophagy HCS,ROMK primary,KCC2 mod,Dynein cargo inh,Redox H2O2 prof,ROMK hit retest
NC(CCC(=O)O)C12CC3CC(CC(C3)C1)C2 (stereo unspecified),i,2.45*,0.751,-0.153,-1.0,?
CC(Sc1nnc(-c2cccnc2)n1-c1ccccc1F)C(=O)N1CCCc2ccccc21 (stereo unspecified),i,1.71,0.195,-0.489,-0.2,nt
CC(C)c1ccc(/C=C(\c2nc3ccccc3[nH]2)S(=O)(=O)c2ccccc2)cc1,i,-3.74*,-0.373,-3.45,-0.7,0.0597*
CN(C(=O)CSc1nnc(-c2cccnc2)n1-c1ccccc1F)C1CCS(=O)(=O)C1 (stereo unspecified),i,-0.247,-0.642,-0.391,-0.3,nt
CN(c1ccccc1)S(=O)(=O)c1ccc(C(=O)N2CCc3ccccc3C2)cc1,i,-0.472,-1.99,0.374,-1.0,nt
CCOC(=O)CCS(=O)(=O)c1nc(-c2ccccc2)cc(C(F)(F)F)n1,i,-4.42*,0.0362,-1.77,0.2,0.0549*
CCOc1ccccc1NC(=O)c1cc(SC)ccc1Cl,i,-0.914,-0.506,-0.187,-0.6,nt
Cc1onc(-c2ccccc2Cl)c1C(=O)Nc1nnc(-c2cccc([N+](=O)[O-])c2)s1,i,nt,nt,0.143,-1.3,0.0611*
O=C(CC12CC3CC(CC(C3)C1)C2)NCO,i,0.109,1.09,-0.271,0.5,nt
Clc1ccc(OCCn2ccnc2)c2ccccc12,i,-3.22*,nt,0.13,1.0,?
CCC(Oc1ccccc1)C(=O)Nc1ccsc1C(=O)OC (stereo unspecified),i,0.35,-1.44,1.44,0.2,nt
O=C(CNC(=S)N(Cc1ccccc1)Cc1ccccc1F)NCc1ccccc1,i,-0.691,-0.855,1.46,0.4,nt
Cc1ccccc1Cn1nc(C)c(NC(=O)c2noc3c2CC(C(C)(C)C)CC3)c1C (stereo unspecified),i,-0.369,nt,1.55,-2.9,nt
Cc1snc(S(=O)(=O)/C(C#N)=N\Nc2ccccc2)c1C#N,i,1.73,0.343,-0.176,0.1,nt
COc1ccc(NC(=O)COc2ccc(/C=N/n3c(C)nnc3C)cc2OC)cc1,i,nt,-1.38,-1.02,0.9,nt
Cc1ccc(C(=O)Nc2ccccc2C(=O)NCc2ccco2)cc1S(=O)(=O)N1CCCCC1,i,-0.604,1.49,0.0641,2.9,0.0782
O=C(c1ccc(C(F)(F)F)cc1)N1CCC(=O)N(C(COCc2ccc(C(F)(F)F)cc2)Cc2ccccc2)CC1 (stereo unspecified),i,-4.08*,-0.818,1,-0.3,0.0655*
COc1ccccc1C1C([N+](=O)[O-])=CC([N+](=O)[O-])=CN1C (stereo unspecified),i,-4.95*,-4.93,-0.659,-0.1,0.0546*
Cc1ccc(-c2nc(CN(C)Cc3cccc4cnccc34)c(C)o2)s1,i,-2.22,0.103,-0.864,-1.5,nt
Cc1cc(N)n(-c2ncnc3scc(-c4ccccc4)c23)n1,i,1.65*,1.89,-0.487,0.4,0.0804
O=C1CC(c2ccc(OCCCCCOc3ccc(C4CC(=O)NC4=O)cc3)cc2)C(=O)N1 (stereo unspecified),i,-3.45*,-0.509,-0.482,-0.3,0.0602*
CCOc1ccc2nc(N3CCC(C(=O)NCCCN4CCOCC4)CC3)sc2c1,nt,nt,0.644,-0.0952,nt,nt
COC(=O)c1cccnc1NC(=S)NNC(=O)c1ccccc1,i,2.21*,0.16,-0.721,0.2,0.0743
CN(C)CCCn1c(=S)[nH]c2ccccc2c1=O,i,-0.00113,0.529,-0.311,-0.6,nt
CCOC(=O)N/N=C/c1cc(C)n(-c2ccccc2)c1C,i,2.35*,1.67,0.37,-0.1,0.09
SMILES,Autophagy HCS,ROMK primary,KCC2 mod,Dynein cargo inh,Redox H2O2 prof,ROMK hit retest
CCCCCCCC(=O)NNC(=O)CC(=O)Nc1ccccc1C(=O)O,i,nt,-1.18,0.652,0.2,nt
CN(C)C=Nc1ccccc1C1C=NNC1=O (stereo unspecified),nt,0.0771,1.29,-0.0721,nt,nt
Cc1ccc(C(=O)NCc2nnc(SCC(=O)NC(C)c3ccccc3)n2C)cc1 (stereo unspecified),i,-0.109,0.197,-0.075,-0.2,nt
O=C(Cc1ccc(-c2ccccc2)cc1)NCc1cccnc1,i,3.2*,-2.73,1.55,-1.0,0.0878
O=C1CC(c2cccc(Cl)c2)CC(O)=C1C=NC1CCCC1 (stereo unspecified),i,-1.05,0.00302,-0.495,-0.2,nt
COc1cccc(-c2nc(C=O)cs2)c1,i,4.39*,-0.0436,1.41,-0.4,0.103*
Cc1ccc(N2CN=C3SCC(=O)N3C2)cc1C,i,-0.0286,0.834,-0.769,-0.6,nt
O=C1NC(Cc2c[nH]c3ccccc23)C(=O)N1Cc1ccc(CN2C(=O)NC(Cc3c[nH]c4ccccc34)C2=O)cc1 (stereo unspecified),i,-3.89*,-0.0118,0.471,-0.6,0.0646*
COc1cccc(OCC(=O)NNC(=O)c2cccs2)c1,i,0.949,0.384,0.0764,-4.0,nt
CCOC(=O)c1ccc(-n2c(O)c(/C=N/NC(=O)C3COc4ccccc4O3)c3ccccc3c2=O)cc1 (stereo unspecified),i,nt,-2.45,-0.0104,0.4,0.0457*
Cc1cccc(-c2cc(C(=O)Nc3ccc4c(c3)OCCO4)c3ccccc3n2)c1,i,nt,0.0113,-0.101,3.4,nt
CN(CCn1ccnc1)Cc1cn(Cc2ccccc2)nc1-c1ccc2c(c1)OCO2,nt,nt,-0.53,-0.787,nt,nt
CCOc1ccccc1NC(=O)c1cc(C(=O)c2cc(OC)ccc2O)coc1=N,i,-0.768,-0.00607,-0.802,-0.2,nt
O=C1NC(=O)/C(=C/C(=O)N2CCOCC2)S1,i,0.172,0.000175,-0.326,0.1,nt
COc1ccc(CCNC(=O)C(=O)NCc2ccccn2)cc1,i,0.696,0.0162,-0.397,-1.8,nt
CC(CCc1ccccc1)NC(=O)c1ccco1 (stereo unspecified),i,0.128,1.74,0.0885,1.0,nt
Cc1ccc2nc(=O)c(NNc3ccccc3)cnc2c1,i,6.64*,0.135,0.262,-0.5,0.111*
CCCCCCNC(=O)N[C@H](C(=O)NCCC[C@H]1CN2C(=NC[C@H]2C)N1CCC(c1ccccc1)c1ccccc1)C(C)O (stereo partly specified),nt,nt,-0.0121,-1.11,nt,0.0611*
CC[N+](C)(CC)CC(O)COCC1COc2ccccc2O1 (stereo unspecified),i,nt,-0.00984,-0.108,-0.1,nt
CCOC(=O)Cn1c(=N)n(CCOc2ccc3ccccc3c2)c2ccccc21,i,-4.17*,nt,3.17,0.0,0.0561*
CC(NC(=O)CC12CC3CC(CC(C3)C1)C2)C(=O)O (stereo unspecified),i,2.12*,-0.53,-0.815,0.6,0.0909
CC(=O)Nc1ccc(Nc2c3c4c(cccc4n(C)c2=O)C(=O)c2ccccc2-3)cc1,i,1.46,nt,1.98,-0.3,nt
CC(C)NC(=O)C1(O)c2ccccc2NC(=O)N1c1ccc(Cl)c(Cl)c1 (stereo unspecified),i,nt,-0.162,0.699,-2.7,?
